Screens deposited in PubChem BioAssay by several laboratories.
Only some compounds are listed: those with a hit (about 2.2% of all), similar ones and a draw of the others.
Myeloid diff 2 – myeloid differentiation induction; ER-HoxA9 myeloid progenitors, lysozyme-GFP differentiation, flow cytometry; calls only at 10 µM; 360,000 tested, 1% active;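 active = normalized GFP-positive differentiation at or above the plate's own cutoff, the solvent-only control mean plus 3 SD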;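 note: cells exposed to compound for four days before flow analysis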
HNF4A DNA FP – change in binding of human HNF4 alpha to DNA. 360,000 tested, 0.3% active. HNF4a-FITC DNA binding, fluorescence polarization, 1 h. P41235. AID 1224865. activity change, % at 10 µM; in the data active = activity change above about 30%, passing the limit was not always enough
Target sequence (P41235 whole entry, looked up): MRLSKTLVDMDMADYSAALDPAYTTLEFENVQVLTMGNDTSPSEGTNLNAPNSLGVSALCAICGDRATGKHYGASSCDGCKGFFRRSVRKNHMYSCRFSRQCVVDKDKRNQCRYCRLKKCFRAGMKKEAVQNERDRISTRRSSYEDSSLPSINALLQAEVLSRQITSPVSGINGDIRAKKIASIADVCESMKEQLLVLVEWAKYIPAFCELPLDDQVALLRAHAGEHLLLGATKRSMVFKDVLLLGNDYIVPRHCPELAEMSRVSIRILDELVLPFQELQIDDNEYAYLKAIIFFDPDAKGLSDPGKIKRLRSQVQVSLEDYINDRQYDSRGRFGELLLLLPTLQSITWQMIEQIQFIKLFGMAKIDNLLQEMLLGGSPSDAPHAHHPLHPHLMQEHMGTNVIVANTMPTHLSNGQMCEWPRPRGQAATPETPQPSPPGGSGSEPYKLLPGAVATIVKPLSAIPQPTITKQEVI
Exocytosis inh – blocks lytic granule exocytosis; TALL-104 LAMP-1 surface exposure, flow cytometry; cells stimulated with thapsigargin and PMA; inhibition, % at 10 µM; 360,000 tested, 0.66% active;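 active = inhibition above about 55%, limit read from the data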
CSN inh – CSN deneddylation inhibition; Q92905; 360,000 tested, 0.38% active; AID 651999; inhibition, % at 12.5 µM; Purified CSN, SCF-Nedd8-OG deneddylation, fluorescence polarization;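 active = pattern-corrected inhibition above about 35%, with an unprinted fluorescence ratio check between 0.5 and 1.5, limit read from the data, passing the limit was not always enough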
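Material: purified human Csn5 enzyme expressed in HEK293T cells / Medium: Tris buffer pH 7.5, NaCl, DTT, Tween-20, trehalose, ovalbumin / Compound dosing: 12.5 µM single point / Schedule: 90 min incubation of compound, enzyme and substrate at room temperature / Signal: fluorescence polarization of the substrate / Control set: no-enzyme wells high, enzyme-with-substrate wells low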
Myeloid diff CP1 – compounds promoting myeloid differentiation. calls only. 2,300 tested, 2% active. shares compounds with Myeloid diff 2. AID 651706. ER-HoxA9 myeloid progenitors, GFP/Mac1 double-positive flow;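 active = share of green or green-and-red cells above 9 and 9% in run 1 or 4 and 3% in run 2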
GFP autofluor – compound fluorescence in myeloid differentiation counter-screen | 2,300 tested, 7.4% active | shares compounds with Myeloid diff 2 | AID 651707 | fluorescence response, % (no concentration beside the values) | ER-HoxA9 myeloid progenitors, no estrogen, GFP autofluorescence flow cytometry; vehicle wells 0%, positive control 100%;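 active = over 5% cells positive for green fluorescent reporter, or over 2% positive for both it and APC stain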
Numbers stand for hits; i = inactive; ? = inconclusive; nt = no result given; + = active, no number.

SMILES	Myeloid diff 2	HNF4A DNA FP	Exocytosis inh	CSN inh	Myeloid diff CP1	GFP autofluor
Cc1ccc(-n2nc3c(=O)n(CCCC(=O)NCCN4CCN(C)CC4)nc(C)c3c2C)cc1	i	i	i	i	nt	nt
CCOc1ccc(Nc2oc(-c3ccco3)nc2C#N)cc1	+	i	i	i	i	i
CCOc1ccc(CC(=O)N/N=C/c2cccnc2)cc1	i	i	i	i	nt	nt
O=C(CSc1nc2ccsc2c(=O)n1NC(=O)c1ccccc1)Nc1nccs1	+	i	i	i	i	i
Cc1ccc(-n2ncc(-c3nnc(SCC(=O)NC4CCCC4)o3)c2N)cc1C	i	i	i	i	i	i
Cc1n[nH]c(C)c1NC(=O)CN1CCN(S(=O)(=O)c2ccc(C(F)(F)F)cc2)CC1	i	i	i	i	nt	nt
Clc1cccc(-c2cc3nc4c(c(NCc5ccco5)n3n2)CCCC4)c1	+	i	i	i	i	i
COc1cc(/C=C2\COC/C(=C\c3cc(OC)c(OC)c(OC)c3)C2=O)cc(OC)c1OC	?	i	i	i	nt	nt
CCOc1ccc(C(=O)C[n+]2cccc3cc(C)ccc32)cc1	+	i	i	i	i	54.0
N=C1C(c2nc3ccccc3s2)=C(O)CN1Cc1ccco1	+	i	i	i	i	i
O=[N+]([O-])c1ccc(O)c(CN2CCCCCC2)c1	i	i	i	i	i	i
C=C(C(=O)c1ccccc1)C(C)CC(=O)c1ccccc1 (centres undefined)	i	i	i	i	i	99
Cc1nn2c(N3CCOCC3)c3c(nc2c1-c1ccccc1)CCCC3	+	i	i	i	i	i
CC(C)(C)c1ccc(-c2noc(CCC(=O)NCC3CCCO3)n2)cc1 (centres undefined)	i	i	i	i	i	i
Cc1ccccc1NS(=O)(=O)c1ccc(F)cc1	i	i	i	i	nt	nt
N/C(=N\OC(=O)C12CC3CC(CC(C3)C1)C2)c1cccnc1	i	i	i	i	i	i
Cc1cc(N2CCCCC2)nc(N)n1	+	i	i	i	i	i
COc1ccc(C2=NN(C(=O)CSC3=NN4CCCC(=O)N=C4S3)C(c3cccc(OC)c3OC)C2)cc1 (centres undefined)	i	i	i	i	nt	nt
O=c1ccc2cc(S(=O)(=O)N3CCN(c4cc(Cl)ccc4Cl)CC3)ccc2o1	i	i	i	i	nt	nt
CCOC(=O)/C(=C\c1ccc([N+](=O)[O-])o1)NC(=O)c1ccccc1	i	i	i	i	nt	nt
CN(CC(=O)Nc1cc([N+](=O)[O-])ccc1Cl)Cc1ccc(Br)cc1	i	i	i	i	i	i
C(=C\c1nccc2c1[nH]c1ccccc12)/c1ccccc1	i	i	i	i	nt	nt
CC1CC2(CCCCC2)Nc2c1ccc1ccccc21 (centres undefined)	+	i	i	i	i	11.7
Cc1cccc(N/C=C/C(=O)c2ccc(Cl)cc2)c1	i	i	i	i	nt	nt
CCn1c(C(=O)N2CCCC(C(=O)NCCc3ccc(C)cc3)C2)cc2sccc21 (centres undefined)	i	i	i	i	i	i
SMILES	Myeloid diff 2	HNF4A DNA FP	Exocytosis inh	CSN inh	Myeloid diff CP1	GFP autofluor
Fc1ccccc1-c1nc(NCc2ccco2)c2ccccc2n1	i	i	i	i	nt	nt
CC1(C(=O)NC2CCCCC2)CCC(=O)N1Cc1cccs1 (centres undefined)	i	i	i	i	i	i
O=C(NCCNS(=O)(=O)c1cccc(C(F)(F)F)c1)c1cc(OCC(F)(F)F)ccc1OCC(F)(F)F	i	i	i	i	i	i
COc1ccc(CN=CC2=C(O)CNC2=O)cc1OC	i	i	i	i	i	i
O=C(Cc1ccccc1)N/N=C/c1ccc(-c2ccc([N+](=O)[O-])cc2)o1	+	i	i	i	i	i
CC(NC(=O)C1CCN(C(=O)c2ccc(F)cc2)CC1)c1ccc(S(N)(=O)=O)cc1 (centres undefined)	i	i	i	i	nt	nt
